This passage reports MIC and Activity results from ChEMBL document CHEMBL4680134, “Structural optimization of natural product nordihydroguaretic acid to discover novel analogues as AcrB inhibitors” (Eur J Med Chem, 2020).

Each structure is given as a SMILES string.

Series [1] has as its target T1, Multidrug efflux pump subunit AcrB (Escherichia coli (strain K12)) (UniProt P31224).
T1 sequence (whole entry): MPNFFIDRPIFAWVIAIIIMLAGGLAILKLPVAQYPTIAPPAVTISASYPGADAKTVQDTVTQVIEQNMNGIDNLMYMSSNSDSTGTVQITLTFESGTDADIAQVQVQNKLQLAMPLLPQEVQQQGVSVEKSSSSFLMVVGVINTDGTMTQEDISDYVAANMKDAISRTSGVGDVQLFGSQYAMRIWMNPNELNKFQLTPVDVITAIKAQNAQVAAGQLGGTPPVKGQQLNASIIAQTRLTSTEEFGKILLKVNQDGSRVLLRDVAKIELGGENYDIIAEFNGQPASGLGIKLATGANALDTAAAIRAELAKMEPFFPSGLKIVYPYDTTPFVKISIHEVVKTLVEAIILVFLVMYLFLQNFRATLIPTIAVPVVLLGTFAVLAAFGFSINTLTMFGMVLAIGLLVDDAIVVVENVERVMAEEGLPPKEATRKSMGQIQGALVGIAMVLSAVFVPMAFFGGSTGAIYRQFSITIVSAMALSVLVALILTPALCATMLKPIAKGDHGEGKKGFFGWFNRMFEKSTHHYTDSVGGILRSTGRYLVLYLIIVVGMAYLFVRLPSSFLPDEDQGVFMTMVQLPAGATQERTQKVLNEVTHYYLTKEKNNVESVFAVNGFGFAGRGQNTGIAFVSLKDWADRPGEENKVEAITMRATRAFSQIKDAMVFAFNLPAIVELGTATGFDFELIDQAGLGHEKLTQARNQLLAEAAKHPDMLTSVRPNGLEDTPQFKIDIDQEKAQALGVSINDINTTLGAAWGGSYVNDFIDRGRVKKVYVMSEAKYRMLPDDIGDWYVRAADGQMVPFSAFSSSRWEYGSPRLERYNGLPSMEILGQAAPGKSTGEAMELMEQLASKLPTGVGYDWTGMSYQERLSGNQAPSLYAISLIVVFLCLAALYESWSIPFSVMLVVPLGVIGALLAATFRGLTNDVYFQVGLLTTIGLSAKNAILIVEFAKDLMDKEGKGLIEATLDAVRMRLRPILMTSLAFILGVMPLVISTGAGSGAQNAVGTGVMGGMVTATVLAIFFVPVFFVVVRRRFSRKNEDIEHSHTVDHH
Kind of series: Inhibition of AcrB in Escherichia coli BW25113 assessed as potentiation of rifampicin induced antibacterial activity by measuring rifampicin MIC at 16 ug/ml measured after 18 hrs by checkerboard titration method (reference value: 16 ug/ml). The following applies: dose 16.0 µg/ml.

The target of series [2] is T1, Multidrug efflux pump subunit AcrB (Escherichia coli (strain K12)). As to the kind of experiment: Inhibition of AcrB in Escherichia coli BW25113 assessed as potentiation of levofloxacin induced antibacterial activity by measuring levofloxacin MIC at 8 ug/ml measured after 18 hrs by checkerboard titration method (reference value: 0.06 ug/ml). The following applies: dose 8.0 µg/ml.

For series [3] the target is unchanged. Kind of series: Inhibition of AcrB in Escherichia coli BW25113 assessed as potentiation of levofloxacin induced antibacterial activity by measuring levofloxacin MIC at 16 ug/ml measured after 18 hrs by checkerboard titration method (reference value: 0.06 ug/ml). The following applies: dose 16.0 µg/ml.
For series [4] the target is unchanged. As to the kind of experiment: Inhibition of AcrB in Escherichia coli BW25113 assessed as potentiation of erythromycin induced antibacterial activity by measuring erythromycin MIC at 8 ug/ml measured after 18 hrs by checkerboard titration method (reference value: 64 ug/ml). The following applies: dose 8.0 µg/ml.
The next series deals with Cell membrane. As to the kind of experiment: Induction of outer membrane permeabilization in wild type Escherichia coli BW25113 assessed as increase in nitrocefin hydrolysis at 128 ug/ml by spectrophotometry analysis. To be noted: dose 128 µg/ml. The gist of the method: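 Outer-membrane permeability: intact E. coli treated with 10 µM CCCP to block nitrocefin efflux, then exposed to compound. Nitrocefin hydrolysis by periplasmic β-lactamase followed as increasing absorbance at 490 nm over time. Polymyxin B as permeabilizer control, untreated cells as baseline. Duplicate experiments on different days.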

Series [5] has as its target T1, Multidrug efflux pump subunit AcrB (Escherichia coli (strain K12)). Kind of series: Inhibition of AcrB in Escherichia coli BW25113 assessed as potentiation of tetraphenylphosphonium induced antibacterial activity by measuring tetraphenylphosphonium MIC at 8 ug/ml measured after 18 hrs by checkerboard titration method (reference value: 1024 ug/ml). To be noted: dose 8.0 µg/ml.

Series [6] has the same target. As to the kind of experiment: Inhibition of AcrB in Escherichia coli BW25113 assessed as potentiation of erythromycin induced antibacterial activity by measuring erythromycin MIC at 128 ug/ml measured after 18 hrs by checkerboard titration method (reference value: 64 ug/ml). The following applies: dose 128.0 µg/ml.
For series [7] the target is unchanged. As to the kind of experiment: Inhibition of AcrB in Escherichia coli BW25113 assessed as potentiation of chloramphenicol induced antibacterial activity by measuring chloramphenicol MIC at 8 ug/ml measured after 18 hrs by checkerboard titration method (reference value: 8 ug/ml). To be noted: dose 8.0 µg/ml.
Series [8] shares this target. As to the kind of experiment: Inhibition of AcrB in Escherichia coli BW25113 assessed as potentiation of tetraphenylphosphonium induced antibacterial activity by measuring tetraphenylphosphonium MIC at 16 ug/ml measured after 18 hrs by checkerboard titration method (reference value: 1024 ug/ml). To be noted: dose 16.0 µg/ml.
Series [9] shares this target. As to the kind of experiment: Inhibition of AcrB in Escherichia coli BW25113 assessed as potentiation of chloramphenicol induced antibacterial activity by measuring chloramphenicol MIC at 16 ug/ml measured after 18 hrs by checkerboard titration method (reference value: 8 ug/ml). To be noted: dose 16.0 µg/ml.
The target is the same in series [10]. As to the kind of experiment: Inhibition of AcrB in Escherichia coli BW25113 assessed as potentiation of rifampicin induced antibacterial activity by measuring rifampicin MIC at 8 ug/ml measured after 18 hrs by checkerboard titration method (reference value: 16 ug/ml). The following applies: dose 8.0 µg/ml.

Turning to `Nc1ccc(C(=O)NCCc2ccc(O)c(O)c2)cc1`, the MIC in series [1] amounted to 16 µg/mL; in series [2], 0.06 µg/mL; in series [3] it was 0.06 µg/mL; in series [4], 64 µg/mL; in series [5], 1020 µg/mL; in series [6], 16 µg/mL. The MIC in series [7] was determined as 8 µg/mL; in series [8], 1020 µg/mL; in [9], 4 µg/mL; in series [10], 16 µg/mL. Further, the Activity entry in the series on Cell membrane is given as “Non-Toxic”.

For the compound `Nc1ccccc1C(=O)NCCc1ccc(O)c(O)c1`, the MIC in [1] was 16 µg/mL; in series [2], 0.06 µg/mL; in [3], 0.06 µg/mL; in [4], 64 µg/mL; in series [5], 1020 µg/mL; in series [6] it was 32 µg/mL. For the same compound, the MIC amounted to 8 µg/mL in [7], 1020 µg/mL in [8], 8 µg/mL in series [9] and 16 µg/mL in [10]. In addition, the Activity entry in the series with Cell membrane is reported as “Non-Toxic”.

For `Cc1ccc(C(=O)NCCc2ccc(O)c(O)c2)cc1`, the MIC in [1] was determined as 16 µg/mL; in series [2], 0.06 µg/mL; in series [3], 0.06 µg/mL; in [4], 64 µg/mL; in series [5], 1020 µg/mL; in series [7], 8 µg/mL. Further, the MIC in series [8] amounted to 1020 µg/mL; in [9], 8 µg/mL; in series [10], 16 µg/mL. For the same compound, the Activity result in the series with Cell membrane was “Non-Toxic”.

On to `O=C(NCCc1ccc(O)c(O)c1)c1cc(O)c(O)c(O)c1`, for which the MIC in [1] was found to be 16 µg/mL; in series [2], 0.06 µg/mL; in [3] it was 0.06 µg/mL; in series [4], 32 µg/mL; in [5], 1020 µg/mL; in [6], 16 µg/mL. Moreover, the MIC was 4 µg/mL in series [7], 1020 µg/mL in series [8], 4 µg/mL in series [9] and 16 µg/mL in series [10]. In the series with Cell membrane, the Activity result was “Non-Toxic”.

Regarding `O=C(NCCc1ccc(O)c(O)c1)c1ccc(O)c(O)c1`, the MIC in series [1] amounted to 16 µg/mL; in series [2], 0.06 µg/mL; in [3], 0.06 µg/mL; in [4], 64 µg/mL; in [5], 1020 µg/mL; in series [6], 32 µg/mL. Moreover, the MIC amounted to 8 µg/mL in series [7], 1020 µg/mL in series [8], 4 µg/mL in series [9] and 16 µg/mL in [10].

As to `Nc1cc(N)cc(C(=O)NCCc2ccc(O)c(O)c2)c1`, the MIC was 16 µg/mL in series [1]; 0.06 µg/mL in [2]; 0.06 µg/mL in series [3]; 64 µg/mL in [4]; 512 µg/mL in [5]; 32 µg/mL in series [6]. Moreover, the MIC worked out at 8 µg/mL in [7], 512 µg/mL in series [8], 8 µg/mL in [9] and 16 µg/mL in series [10]. The Activity result in the series on Cell membrane was “Non-Toxic”.
